A selection: hits, their analogues and other compounds. The true share with any hit is near 1.9%.
Tn6 DDE FP = inhibitors of Tn6 peptide binding to human fibrin DD(E) | P02675 | Fibrin DD(E) TRITC-Tn6 fluorescence polarization displacement | inhibition, % at 8.3 µM | 370,000 compounds, 0.21% hits | AID 720509;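 active = inhibition above a per-campaign cutoff: mean of compounds within control limits plus 3 SD, cut at about 15% in these data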;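 also: 0% = median of all compound wells on the plate and 100% = blocking peptide control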
Target sequence (P02675 whole entry, looked up): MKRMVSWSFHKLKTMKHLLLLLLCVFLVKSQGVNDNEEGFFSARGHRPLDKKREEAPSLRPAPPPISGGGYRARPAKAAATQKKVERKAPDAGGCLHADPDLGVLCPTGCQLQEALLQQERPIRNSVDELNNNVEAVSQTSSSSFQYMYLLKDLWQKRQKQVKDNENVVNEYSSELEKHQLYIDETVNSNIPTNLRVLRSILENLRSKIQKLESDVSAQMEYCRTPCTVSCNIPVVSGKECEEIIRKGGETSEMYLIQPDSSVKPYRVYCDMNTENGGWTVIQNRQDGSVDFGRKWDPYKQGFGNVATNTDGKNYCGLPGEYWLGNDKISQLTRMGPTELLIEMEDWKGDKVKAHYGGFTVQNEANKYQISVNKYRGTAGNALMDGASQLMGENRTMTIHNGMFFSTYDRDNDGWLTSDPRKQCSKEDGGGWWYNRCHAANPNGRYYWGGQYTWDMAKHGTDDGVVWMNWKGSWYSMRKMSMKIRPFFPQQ
LEDGF integ inh = blocks HIV-1 LEDGF/p75-dependent DNA integration. TR-FRET IN-LEDGF/p75 DNA integration, Eu/Cy5. 370,000 compounds, 0.64% hits. inhibition, % at 3.7 µM. AID 743269;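 active = inhibition above the screen-wide mean plus 3 SD, cut at about 13% in these data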;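 also: signal is the Cy5 over europium emission ratio at 671 and 618 nm; 0% = plate median of compound wells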
TDP2 absorb = TDP2 (human) inhibition, absorbance primary screen. recombinant TDP2, T5PNP hydrolysis, p-nitrophenol absorbance 415 nm. inhibition, % at 12.8 µM. 370,000 compounds, 0.34% hits;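 active = inhibition above the mean of all tested compounds plus 3 SD, set per campaign, cut at about 25% in these data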;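 also: 0% = DMSO with enzyme and 100% = buffer with substrate but no TDP2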
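Assay system: recombinant human TDP2 / Reagent: T5PNP substrate at 5 mM, a TopII-DNA adduct mimic / Measured by: epi absorbance from released p-nitrophenol / Evaluation: % inhibition relative to enzyme-containing and enzyme-free wells / Control set: enzyme-free and DMSO wells / Replicates: each compound tested once, singlicate / Schedule: enzyme reaction with compound for 2 h at 37 °C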
UHRF1 binding = blocks human UHRF1 binding to methylated DNA | inhibition, % at 4.4 µM | UHRF1 binding to methylated oligo, TR-FRET | 370,000 compounds, 0.75% hits | Q96T88; in the data active = inhibition above about 21%;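 also: UHRF1 SRA domain binding a hemimethylated CpG hairpin DNA probe; 0% = median of test compound wells and 100% = reference inhibitor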
MBD2 inh = blocks human MBD2 binding to methylated DNA | Q9UBB5 | inhibition, % at 4.4 µM | 370,000 compounds, 0.31% hits | TR-FRET, MBD2 binding to methylated oligonucleotide; in the data active = inhibition above about 13%
Tn7 DDE FP = DD(E)-Tn7 binding inhibition, primary FP screen; 370,000 compounds, 0.13% hits; AID 720508; FP displacement of FITC-Tn7 peptide from fibrin DD(E); 0% = median of compound wells per plate; P02675; inhibition, % at 8.3 µM;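 active = inhibition above the mean of compounds falling within the control limits plus 3 SD of them, cut at about 14% in these data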;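 also: 0% = plate median of compound wells and 100% = 10 µM Aha-Tn7 peptide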
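Assay system: Fibrin-DD(E) protein isolated from polymerized human fibrin clots; read-out basis: percent inhibition; medium: Tris/NaCl/CaCl2 buffer, pH 7.8; signal: FP measurement; incubation: 10 min plus 3 h, room temperature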
IN multimer act = counter-screen for LEDGF/p75 integration inhibitors: HIV-1 integrase multimerization activators; shares compounds with LEDGF integ inh; TR-FRET HIV-1 integrase multimerization, biochemical; activation, % at 7.7 µM; 2,000 compounds, 17% hits; AID 1053131; in the data active = activation above about 8.9%
TR-FRET interf = TR-FRET optical interference, LEDGF/p75 integration counter-screen | shares compounds with LEDGF integ inh | TR-FRET optical interference counterscreen, HIV-1 IN multimerization | inhibition, % at 7.7 µM | 2,000 tested, under 10 active;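 active = inhibition above the mean over all tested compounds plus 3 SD, which no compound reached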;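 also: 0% = integrase with antibodies and DMSO and 100% = antibodies without integrase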
IN-LEDGF confirm = confirmation of HIV-1 LEDGF/p75-dependent integration inhibitors; 2,000 compounds, 36% hits; inhibition, % at 3.7 µM; TR-FRET LEDGF/p75-dependent HIV-1 integration, biochemical; shares compounds with LEDGF integ inh; in the data active = inhibition above about 14%
Active calls of the source: *.

Results for O=C(CSc1nccc2ccccc12)N1CCN(c2ccccn2)CC1 ?
Tn6 DDE FP: 2; LEDGF integ inh: 14*; TDP2 absorb: -8; UHRF1 binding: -16; MBD2 inh: -16; Tn7 DDE FP: -2; IN multimer act: 3; TR-FRET interf: -16; IN-LEDGF confirm: -2

Results for O=C1/C(=C\c2ccco2)SC(=S)N1c1ccccc1 ?
Tn6 DDE FP: -4; LEDGF integ inh: 21*; TDP2 absorb: 12; UHRF1 binding: 14; MBD2 inh: 5; Tn7 DDE FP: 0; IN multimer act: 3; TR-FRET interf: -17; IN-LEDGF confirm: 21*

What do the screens show for `COc1cc2nc(Nc3ccc(C)c(Cl)c3)nc(N)c2cc1OC`?
Tn6 DDE FP: -5; LEDGF integ inh: 4; TDP2 absorb: -14; UHRF1 binding: 1; MBD2 inh: -5; Tn7 DDE FP: -1

How did CCn1c(=O)cc(SCC(=O)NCCCN2CCC(C)CC2)c2ccccc21 do in these assays?
Tn6 DDE FP: 0; LEDGF integ inh: 4; TDP2 absorb: 4; UHRF1 binding: -2; MBD2 inh: 0; Tn7 DDE FP: 0

Results for COC(=O)c1sc2nc(N)c(C#N)cc2c1N ?
Tn6 DDE FP: 1; LEDGF integ inh: 34*; TDP2 absorb: 1; UHRF1 binding: 9; MBD2 inh: -2; Tn7 DDE FP: 4; IN multimer act: 2; TR-FRET interf: -9; IN-LEDGF confirm: 2

How did c1coc(CSSCc2ccco2)c1 do in these assays?
Tn6 DDE FP: -6; LEDGF integ inh: 46*; TDP2 absorb: -3; UHRF1 binding: 83*; MBD2 inh: 32*; Tn7 DDE FP: 5; IN multimer act: 0; TR-FRET interf: -2; IN-LEDGF confirm: 11

Results for Cc1ccc(S(=O)(=O)NCC(=O)OCC(=O)Nc2cccc(S(=O)(=O)NC3=NCCCCC3)c2)cc1C ?
Tn6 DDE FP: -4; LEDGF integ inh: 3; TDP2 absorb: -33; UHRF1 binding: 2; MBD2 inh: 3; Tn7 DDE FP: -7

How did Clc1ccc2nc(CN3CCCCCC3)cn2c1 do in these assays?
Tn6 DDE FP: -13; LEDGF integ inh: 2; TDP2 absorb: -1; UHRF1 binding: 0; MBD2 inh: 0; Tn7 DDE FP: -7

What do the screens show for `O=C1CC(Nc2ccc(N3CCOCC3)cc2)C(=O)N1c1ccccc1F` (centres undefined)?
Tn6 DDE FP: 9; LEDGF integ inh: 15*; TDP2 absorb: 10; UHRF1 binding: -4; MBD2 inh: -7; Tn7 DDE FP: 4; IN multimer act: 1; TR-FRET interf: -7; IN-LEDGF confirm: 0

How did NC(=O)c1ncn([C@@H]2O[C@H](C(=O)N[C@H](Cc3c[nH]c4ccccc34)C(=O)N3CCN(C(=O)N4CCOCC4)CC3)[C@@H](O)[C@H]2O)n1 do in these assays?
Tn6 DDE FP: -8; LEDGF integ inh: 0; TDP2 absorb: -1; UHRF1 binding: 1; MBD2 inh: 0; Tn7 DDE FP: -2

How did OC(c1ccccc1)(c1ccccc1)C1CCN(CCCOc2cccnc2)CC1 do in these assays?
Tn6 DDE FP: 14; LEDGF integ inh: 1; TDP2 absorb: 13; UHRF1 binding: 0; MBD2 inh: 1; Tn7 DDE FP: 10

How did CC(C)C[C@H]1COc2cc(Br)ccc2S(=O)(=O)N1Cc1ccc(Cl)cc1 do in these assays?
Tn6 DDE FP: -6; LEDGF integ inh: 4; TDP2 absorb: 4; UHRF1 binding: 0; MBD2 inh: -1; Tn7 DDE FP: 3
